The text below walks through data of ChEMBL document CHEMBL4665753, “Ecdysteroid Derivatives that Reverse P-Glycoprotein-Mediated Drug Resistance” (J Nat Prod, 2020).

The GI50 is the concentration that inhibits growth by half.

SMILES strings stand for the structures. Calls of active or inactive are those of the source. The calls are words filed in the database; no cut-off is given here. Where only a bound is given, the exact number is not on record here.

Series [1] in a line: Cytotoxicity against human peripheral blood lymphocytes assessed as cell growth inhibition after 72 hrs by MTT assay. The class given is functional. The conditions noted are these: Lymphocyte. The gist of the method: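 Resting, non-PHA-stimulated lymphocytes from healthy-donor buffy coats were isolated by density-gradient centrifugation and incubated overnight in RPMI-1640 with 10% FBS. Nonadherent cells were then seeded at 5 × 10^5 cells/mL with a range of compound concentrations for 72 h. Viability was read by MTT at 560 nm. GI50 was taken as 50% proliferation inhibition from log concentration plots.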
(In general: Tetrazolium assays rely on reduction of a dye to a coloured formazan, in cell work by metabolically active cells.)

Series [2] can be described thus: Cytotoxicity against human peripheral blood lymphocytes assessed as cell growth inhibition after 72 hrs in presence of PHA by MTT assay. Type of series: functional. As to conditions: Lymphocyte. The gist of the method:
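Lymphocytes from healthy-donor buffy coats were isolated by density-gradient centrifugation and incubated overnight in RPMI-1640 with 10% FBS. Nonadherent cells were reseeded at 5 × 10^5 cells/mL in medium with 2.5 μg/mL PHA so they would proliferate, then exposed to a range of compound concentrations for 72 h. Viability was read by MTT at 560 nm. GI50 was taken as 50% proliferation inhibition.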

The species entered for series [3] is Homo sapiens. The series is described as follows: Stimulation of P-gp ATPase activity (unknown origin) assessed as increase in ATP consumption at 1 uM relative to control. The conditions noted are these: filed as activator. The gist of the method: (§1)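 Luminescent P-gp-Glo assay on recombinant human P-gp in a membrane fraction (25 μg), with sodium orthovanadate (100 μM) as ATPase inhibitor. Reactions were started with 10 mM MgATP and stopped after 40 min with luciferase detection reagent; luminescence was read 60 min later. ATP consumption appears as lost luminescence. Activity is given as fold change versus untreated control, mean of three independent experiments.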

In series [4] the target is ATP-dependent translocase ABCB1 (Homo sapiens, UniProt P08183). The series is described as follows: Inhibition of ABCB1 in human […] cells after 2 hrs by Hoechst dye based flow cytometric analysis. The class given is cell-based. The gist of the method:
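Medulloblastoma DAOY cells were treated with compounds at 10 μM for 2 h. Cells (10^6/mL) were stained with 5 μg/mL Hoechst 33342 in αMEM with 2% FBS for 90 min at 37 °C, then with 2 μg/mL propidium iodide at 4 °C for 10 min. Side-population cells were gated on PI-negative events on a Hoechst red vs blue plot under UV excitation, acquiring at least 30 000 live events.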
Background: A flow cytometer gives signals particle by particle.

Another series concerns CEM/VLB100. The series is described as follows: Synergistic antiproliferative activity against human CEM/VLB100 cells assessed as reduction in cell viability at 1:10 test compound to vinblastine after 48 hrs by MTT assay.
Series [5] is filed under the species Homo sapiens. The series is described as follows: Stimulation of P-gp ATPase activity (unknown origin) assessed as increase in ATP consumption at 10 uM relative to control. The conditions noted are these: filed as activator. The method, boiled down:
as §1

Sequence of ATP-dependent translocase ABCB1 (P08183 whole entry): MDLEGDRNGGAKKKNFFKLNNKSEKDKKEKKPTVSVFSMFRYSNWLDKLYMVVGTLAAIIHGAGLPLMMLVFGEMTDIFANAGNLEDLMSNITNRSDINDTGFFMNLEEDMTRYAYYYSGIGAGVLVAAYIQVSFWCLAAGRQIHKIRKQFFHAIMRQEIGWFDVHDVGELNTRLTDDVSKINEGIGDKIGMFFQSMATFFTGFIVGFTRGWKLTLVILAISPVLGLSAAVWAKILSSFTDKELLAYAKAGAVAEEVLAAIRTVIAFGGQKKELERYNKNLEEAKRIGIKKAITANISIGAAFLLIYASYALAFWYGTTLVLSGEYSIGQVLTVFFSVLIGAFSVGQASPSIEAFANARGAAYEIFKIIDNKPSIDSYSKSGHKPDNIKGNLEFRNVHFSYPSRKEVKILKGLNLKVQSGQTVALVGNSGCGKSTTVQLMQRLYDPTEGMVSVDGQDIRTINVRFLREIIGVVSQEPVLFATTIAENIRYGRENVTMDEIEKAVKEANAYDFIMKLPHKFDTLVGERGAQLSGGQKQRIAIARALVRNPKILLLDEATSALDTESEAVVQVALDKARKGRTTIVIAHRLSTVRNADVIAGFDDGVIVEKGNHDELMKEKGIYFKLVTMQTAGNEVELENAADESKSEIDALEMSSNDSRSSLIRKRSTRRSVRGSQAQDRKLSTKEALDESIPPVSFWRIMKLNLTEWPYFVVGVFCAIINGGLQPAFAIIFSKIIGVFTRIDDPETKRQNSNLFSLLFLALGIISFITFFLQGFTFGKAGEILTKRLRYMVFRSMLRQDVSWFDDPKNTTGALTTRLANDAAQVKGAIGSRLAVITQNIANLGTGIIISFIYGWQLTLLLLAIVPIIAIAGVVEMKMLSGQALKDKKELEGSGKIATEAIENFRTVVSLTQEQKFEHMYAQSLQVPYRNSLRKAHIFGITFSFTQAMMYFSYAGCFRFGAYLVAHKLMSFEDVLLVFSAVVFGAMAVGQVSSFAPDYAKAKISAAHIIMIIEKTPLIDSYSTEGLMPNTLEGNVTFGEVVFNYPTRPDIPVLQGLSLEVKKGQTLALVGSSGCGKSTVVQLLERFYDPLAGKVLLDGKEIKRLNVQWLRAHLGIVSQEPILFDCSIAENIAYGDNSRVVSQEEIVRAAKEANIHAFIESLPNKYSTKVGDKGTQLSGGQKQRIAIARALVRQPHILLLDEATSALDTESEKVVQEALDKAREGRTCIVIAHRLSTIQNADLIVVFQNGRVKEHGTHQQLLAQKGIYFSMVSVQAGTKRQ

Turning to `CC(C)(O)CC[C@H]1OC2(CCCCC2)O[C@]1(C)[C@H]1CC[C@@]2(O)C3=CC(=O)[C@@H]4C[C@H]5OC6(CCCCC6)O[C@H]5C[C@]4(C)[C@H]3CC[C@]12C`, the values for the GI50 in series [1] and in series [2] were 61.7 µM and 42.8 µM, respectively. Besides, in the series listed under Homo sapiens [3], the fold change (FC) was 6. The “inhibition (INH)” value in series [4] was “Active”. In addition, the outcome in the series with CEM/VLB100 was Active.
Turning to `CC(C)(O)CC[C@@H](OC(=O)c1ccccc1)[C@](C)(O)[C@H]1CC[C@@]2(O)C3=CC(=O)[C@@H]4C[C@@H](OC(=O)c5ccccc5)[C@@H](OC(=O)c5ccccc5)C[C@]4(C)[C@H]3CC[C@]12C`, the GI50 in series [1] was > 100 µM; in series [2], 19.9 µM. For the same compound, the fold change (FC) in the series filed under Homo sapiens [5] stood at 4. In series [4], the “inhibition (INH)” value is “Active”. In addition, in the series with CEM/VLB100, the outcome was Active.
Regarding `COc1ccc(CCN(C)CCCC(C#N)(c2ccc(OC)c(OC)c2)C(C)C)cc1OC` (stereo unspecified), the fold change (FC) in the series filed under Homo sapiens [5] worked out at 4.
